Measured values from ChEMBL document CHEMBL4028911, “Discovery of a Small-Molecule Bromodomain-Containing Protein 4 (BRD4) Inhibitor That Induces AMP-Activated Protein Kinase-Modulated Autophagy-Associated Cell Death in Breast Cancer” (J Med Chem, 2017).
Active and inactive are the calls of the source. No cut-off for these calls is given here.

Assays:
[1] = system: MCF7; assay: Antiproliferative activity against human MCF7 cells after 24 hrs by MTT assay; assay type: functional, cell-based; conditions: MCF7, 24 h
[2] = target: Bromodomain-containing protein 4 (Homo sapiens, UniProt O60885); assay: Inhibition of His/thioredoxin-tagged human recombinant BRD4 bromodomain-1 (43 to 166 residues) expressed in Escherichia coli BL21 Star (DE3) pre-incubated for 30 mins followed by biotinylated histone peptide H4 addition measured after 30 mins by AlphaScreen assay
[3] = system: MDA-MB-231; assay: Antiproliferative activity against human MDA-MB-231 cells after 24 hrs by MTT assay; assay type: functional, cell-based; conditions: MDA-MB-231, 24 h
[4] = system: MDA-MB-231; assay: Induction of autophagy in GFP/mRFP treated human MDA-MB-231 cells assessed as induction of LC3 puncta at 150 uM by fluorescence microscopic analysis; assay type: functional, cell-based
How it was run: (§1)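 MCF-7 or MDA-MB-231 cells transfected with GFP/mRFP-LC3 plasmid, then treated with 150 µM for indicated times. GFP-LC3 puncta observed by fluorescence microscopy.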

[5] = system: MDA-MB-231; assay: Induction of autophagy in human MDA-MB-231 cells assessed as downregulation of p62/SQSTM1 expression at […] by Western blot analysis; assay type: functional, cell-based
[6] = system: MCF7; assay: Induction of autophagy in GFP/mRFP treated human MCF7 cells assessed as induction of LC3 puncta at 150 uM by fluorescence microscopic analysis; assay type: functional, cell-based; how it was run: as §1
[7] = system: MCF7; assay: Induction of autophagy in human MCF7 cells assessed as downregulation of p62/SQSTM1 expression at […] by Western blot analysis; assay type: functional, cell-based

Row | SMILES | IC50 [1] [µM] | IC50 [2] [µM] | IC50 [3] [µM] | Activity [4] | Activity [5] | Activity [6] | Activity [7]
1 | O=c1[nH]c(-c2ccc(Br)cc2)nc2sc3c(c12)CCCCC3 | > 30 | > 10 | > 30 |  |  |  | 
2 | Cc1cc(-c2nc3sc4c(c3c(=O)[nH]2)CCC(C)C4)cc(C)c1O (configuration not stated) | 5.59 | 3.24 | 9.42 |  |  |  | 
3 | CC1CCc2c(sc3nc(Cc4ccccc4)[nH]c(=O)c23)C1 (configuration not stated) | > 30 | > 10 | > 30 |  |  |  | 
4 | CCCc1cc2c(=O)[nH]c(-c3cccc(OC)c3)nc2s1 | > 30 | > 10 | > 30 |  |  |  | 
5 | O=c1[nH]c(-c2cccc(Br)c2)nc2sc3c(c12)CCC3 | > 30 | > 10 | > 30 |  |  |  | 
6 | O=c1[nH]c(-c2ccc(O)cc2)nc2sc3c(c12)CCCC3 | 22.8 | 7.32 | > 30 |  |  |  | 
7 | O=c1[nH]c(-c2ccccc2)nc2sc3c(c12)CCN(Cc1ccccc1)C3 | > 30 | > 10 | > 30 |  |  |  | 
8 | CC1CCc2c(sc3nc(-c4cccc(O)c4)[nH]c(=O)c23)C1 (configuration not stated) | > 30 | > 10 | > 30 |  |  |  | 
9 | CC1CCc2c(sc3nc(-c4cccc(Br)c4)[nH]c(=O)c23)C1 (configuration not stated) | 2.69 | 1.02 | 16.3 |  |  |  | 
10 | CN1CCc2c(sc3nc(Cc4ccc(-c5ccccc5)cc4)[nH]c(=O)c23)C1 | > 30 | > 10 | > 30 |  |  |  | 
11 | COc1cccc(-c2nc(=O)c3c4c(sc3[nH]2)CC(C)CC4)c1 (configuration not stated) | > 30 | > 10 | > 30 |  |  |  | 
12 | O=c1[nH]c(-c2ccc(O)cc2)nc2sc3c(c12)CCN(Cc1ccccc1)C3 | 17 | 6.37 | > 30 |  |  |  | 
13 | CC1CCc2c(sc3nc(-c4ccc(C(F)(F)F)cc4)[nH]c(=O)c23)C1 (configuration not stated) | > 30 | > 10 | > 30 |  |  |  | 
14 | O=c1[nH]c(Cc2ccc(-c3ccccc3)cc2)nc2sc3c(c12)CCCCC3 | > 30 | > 10 | > 30 |  |  |  | 
15 | COc1cccc(-c2nc3sc4c(c3c(=O)[nH]2)CCN(Cc2ccccc2)C4)c1 | > 30 | > 10 | > 30 |  |  |  | 
16 | O=c1[nH]c(-c2ccc(F)cc2F)nc2sc3c(c12)CCCC3 | > 30 | > 10 | > 30 |  |  |  | 
17 | CN1CCc2c(sc3nc(-c4ccc(C(F)(F)F)cc4)[nH]c(=O)c23)C1 | > 30 | > 10 | 22.2 |  |  |  | 
18 | O=c1[nH]c(-c2ccc(C(F)(F)F)cc2)nc2sc3c(c12)CCC3 | 8.39 | 1.53 | 14.7 |  |  |  | 
19 | CC1CCc2c(sc3nc(-c4ccc(O)cc4)[nH]c(=O)c23)C1 (configuration not stated) | 12.2 | 4.31 | 22.9 |  |  |  | 
20 | CC1CCc2c(sc3nc(-c4ccc(Br)cc4)[nH]c(=O)c23)C1 (configuration not stated) | > 30 | > 10 | > 30 |  |  |  | 
21 | O=c1[nH]c(Cc2ccccc2)nc2sc3c(c12)CCC3 | > 30 | > 10 | > 30 |  |  |  | 
22 | CCCc1cc2c(=O)[nH]c(-c3ccc(O)cc3)nc2s1 | > 30 | 8.59 | 28.4 |  |  |  | 
23 | COc1cc(OC)c2c(=O)[nH]c(-c3cc(C)c(OCCO)c(C)c3)nc2c1 [APABETALONE] | 140 |  | 155 | Active | Active | Active | Active
24 | O=c1[nH]c(-c2ccc(Br)cc2)nc2sc3c(c12)CCCC3 | > 30 | > 10 | > 30 |  |  |  | 
25 | COc1cccc(-c2nc3sc4c(c3c(=O)[nH]2)CCCC4)c1 | > 30 | > 10 | > 30 |  |  |  | 

Row | SMILES | IC50 [1] [µM] | IC50 [2] [µM] | IC50 [3] [µM] | Activity [4] | Activity [5] | Activity [6] | Activity [7]
26 | Oc1nc(-c2ccccc2)nc2sc3c(c12)CCCC3 | > 30 | > 10 | > 30 |  |  |  | 
27 | O=c1[nH]c(-c2ccc(C(F)(F)F)cc2)nc2sc3c(c12)CCCC3 | 28.1 | > 10 | > 30 |  |  |  | 
28 | O=c1[nH]c(-c2cccc(O)c2)nc2sc3c(c12)CCCCC3 | 13.2 | 3.98 | 17.4 |  |  |  | 
29 | COc1ccccc1-c1nc2sc3c(c2c(=O)[nH]1)CCC3 | 2.22 | 0.78 | 5.34 |  |  |  | 
30 | Cc1cc(-c2nc3sc4c(c3c(=O)[nH]2)CCCC4)cc(C)c1O | 24.9 | 6.93 | 27.8 |  |  |  | 
31 | O=c1[nH]c(-c2ccc(C(F)(F)F)cc2)nc2sc3c(c12)CCN(Cc1ccccc1)C3 | > 30 | > 10 | > 30 |  |  |  | 
32 | CN1CCc2c(sc3nc(-c4cccc(O)c4)[nH]c(=O)c23)C1 | > 30 | > 10 | > 30 |  |  |  | 
33 | O=c1[nH]c(Cc2ccccc2)nc2sc3c(c12)CCCCC3 | 4.5 | 0.82 | 5.8 |  |  |  | 
34 | CC1CCc2c(sc3nc(-c4ccccc4)[nH]c(=O)c23)C1 (configuration not stated) | > 30 | > 10 | > 30 |  |  |  | 
35 | O=c1[nH]c(-c2ccc(C(F)(F)F)cc2)nc2sc3c(c12)CCCCC3 | > 30 | > 10 | > 30 |  |  |  | 
36 | CN1CCc2c(sc3nc(-c4ccc(O)cc4)[nH]c(=O)c23)C1 | 5.48 | 0.72 | 8.29 |  |  |  | 
37 | O=c1[nH]c(-c2cccc(Br)c2)nc2sc3c(c12)CCCCC3 | 18.5 | 5.73 | > 30 |  |  |  | 
38 | CCCc1cc2c(=O)[nH]c(-c3cccc(Br)c3)nc2s1 | > 30 | > 10 | > 30 |  |  |  | 
39 | CN1CCc2c(sc3nc(-c4cccc(Br)c4)[nH]c(=O)c23)C1 | 2.17 | 1.04 | 8.31 |  |  |  | 
40 | Cc1cc(-c2nc3sc4c(c3c(=O)[nH]2)CCN(Cc2ccccc2)C4)cc(C)c1O | > 30 | > 10 | > 30 |  |  |  | 
41 | CC1CCc2c(sc3nc(Cc4ccc(-c5ccccc5)cc4)[nH]c(=O)c23)C1 (configuration not stated) | > 30 | > 10 | > 30 |  |  |  | 
42 | CC1CCc2c(sc3nc(-c4cc(F)c(F)c(F)c4)[nH]c(=O)c23)C1 (configuration not stated) | > 30 | > 10 | > 30 |  |  |  | 
43 | O=c1[nH]c(-c2ccccc2)nc2sc3c(c12)CCC3 | > 30 | > 10 | > 30 |  |  |  | 
44 | O=c1[nH]c(-c2ccc(O)cc2)nc2sc3c(c12)CCCCC3 | 1.56 | 0.56 | 3.29 |  |  |  | 
45 | Cc1cc(-c2nc3sc4c(c3c(=O)[nH]2)CCC4)cc(C)c1O | 18.5 | 6.38 | 23.1 |  |  |  | 
46 | CCCc1cc2c(=O)[nH]c(Cc3ccc(-c4ccccc4)cc3)nc2s1 | > 30 | > 10 | > 30 |  |  |  | 
47 | COc1ccccc1-c1nc2sc3c(c2c(=O)[nH]1)CCN(C)C3 | 5.6 | 2.47 | 8.19 |  |  |  | 
48 | Cc1sc2c(c1C)C(c1ccc(Cl)cc1)=N[C@@H](CC(=O)OC(C)(C)C)c1nnc(C)n1-2 | 28.8 |  | 33 |  |  |  | 
49 | Cc1cc(-c2nc3sc4c(c3c(=O)[nH]2)CCCCC4)cc(C)c1O | 2.81 | 0.49 | 8.31 |  |  |  | 
50 | O=c1[nH]c(-c2ccc(Br)cc2)nc2sc3c(c12)CCC3 | 21.3 | 8.94 | > 30 |  |  |  | 
